What all share (format): cell-based
Assay [1] addresses T1, Cannabinoid receptor 2 (Homo sapiens, UniProt P34972). Nature of the assay: Displacement of [3H]-WIN 55,212-2 from human CB2 receptor expressed in human HEK293 cells after 90 mins by radioligand assay. A general note: In a radioligand displacement assay an active substance lowers the binding of a labelled ligand.
Assay [2] deals with T1, Cannabinoid receptor 2. Description: Displacement of [3H]-WIN 55,212-2 from human CB2 receptor expressed in human HEK293 cells at 1 uM after 90 mins by radioligand assay.
The target in assay [3] is T2, Cannabinoid receptor 1 (Homo sapiens, UniProt P21554). Description: Displacement of [3H]-CP-55,940 from human CB1 receptor expressed in human HEK293 cells at 1 uM after 90 mins by radioligand assay. An outline of the steps:
(§1)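 Percent displacement of [3H]-CP 55,940 (0.5 nM) from human recombinant CB1 in HEK-293 cell membranes (Bmax 2.5 pmol/mg protein), with a single inhibitor concentration of 1 or 10 µM. Incubation was 90 min at 30 °C, and nonspecific binding was defined with 10 uM WIN 55212-2.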

The target of assay [4] is T2, Cannabinoid receptor 1. Nature of the assay: Displacement of [3H]-CP-55,940 from human CB1 receptor expressed in human HEK293 cells after 90 mins by radioligand assay. Put shortly:
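Membranes from HEK-293 cells transfected with human recombinant CB1 (Bmax 2.5 pmol/mg protein) were incubated with 0.14 nM [3H]-CP-55,940 (Kd 0.18 nM) and increasing compound concentrations for 90 min at 30 °C. Nonspecific binding was defined with 10 uM WIN 55212-2. Ki was calculated from IC50 by Cheng–Prusoff.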

For assay [5], the target named is T2, Cannabinoid receptor 1. Description: Displacement of [3H]-CP-55,940 from human CB1 receptor expressed in human HEK293 cells at 10 uM after 90 mins by radioligand assay. Put shortly: as §1
Assay [6] has as its target T1, Cannabinoid receptor 2. Description: Displacement of [3H]-WIN 55,212-2 from human CB2 receptor expressed in human HEK293 cells at 10 uM after 90 mins by radioligand assay.

T2 sequence (P21554 whole entry): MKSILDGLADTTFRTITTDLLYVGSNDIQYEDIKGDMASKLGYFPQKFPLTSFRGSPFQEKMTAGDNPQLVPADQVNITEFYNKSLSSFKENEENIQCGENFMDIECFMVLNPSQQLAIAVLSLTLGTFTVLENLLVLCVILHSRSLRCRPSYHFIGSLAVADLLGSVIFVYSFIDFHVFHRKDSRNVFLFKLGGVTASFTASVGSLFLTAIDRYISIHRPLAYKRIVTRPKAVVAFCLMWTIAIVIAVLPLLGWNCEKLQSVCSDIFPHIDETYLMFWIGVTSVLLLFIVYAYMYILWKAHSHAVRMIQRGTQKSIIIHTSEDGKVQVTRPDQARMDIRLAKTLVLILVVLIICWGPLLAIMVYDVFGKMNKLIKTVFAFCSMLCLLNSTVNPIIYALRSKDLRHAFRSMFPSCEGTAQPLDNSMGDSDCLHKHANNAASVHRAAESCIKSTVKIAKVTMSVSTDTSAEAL
T1 sequence (P34972 whole entry): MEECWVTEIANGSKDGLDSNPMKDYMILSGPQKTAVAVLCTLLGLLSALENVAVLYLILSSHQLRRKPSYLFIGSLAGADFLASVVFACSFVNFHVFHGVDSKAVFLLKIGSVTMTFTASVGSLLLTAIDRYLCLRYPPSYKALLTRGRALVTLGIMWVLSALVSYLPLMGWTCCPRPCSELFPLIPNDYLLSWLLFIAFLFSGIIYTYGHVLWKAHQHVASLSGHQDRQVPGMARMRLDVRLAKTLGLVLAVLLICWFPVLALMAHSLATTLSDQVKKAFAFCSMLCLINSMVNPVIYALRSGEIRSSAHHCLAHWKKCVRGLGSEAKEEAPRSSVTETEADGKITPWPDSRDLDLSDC

On to `N#C/C(=C\c1cn(CCN2CCOCC2)c2ccccc12)S(=O)(=O)c1ccccc1`, for which the results for the IC50 in assay [1] and in assay [4] were 0.0401 µM and 0.155 µM, respectively. In addition, the values for the Ki in assay [1] (read-out: Ki) and in assay [4] were 0.0102 µM and 0.062 µM, respectively. Besides, the Activity was found to be 95.9% in assay [2] and 85% in assay [3].

For `CC1(C)C(C(=O)c2cn(CC3CCOCC3)c3c(CC4CCOCC4)c4c(cc23)OCO4)C1(C)C`, the Ki in assay [1] (read-out: pKi (converted)) is 0.00102 µM.

Consider `CCOC(=O)/C(=C/c1cn(CCN2CCOCC2)c2ccccc12)C(=O)c1ccccc1`, for which the Activity in assay [5] was 43.2%; in assay [6], 66%. Also, the IC50 in assay [1] was 6.22 µM; in assay [4], above 10 µM. The Ki in assay [1] (read-out: Ki) is 1.58 µM; in assay [4], above 10 µM.

For the molecule `N#C/C(=C\c1cn(CCN2CCCCC2)c2ccccc12)S(=O)(=O)c1ccccc1`, the Activity in assay [5] turned out to be 83%; in assay [6], 101%. Besides, the Ki in assay [1] (read-out: Ki) was 0.0075 µM.

Regarding `CCOC(=O)/C(=C/c1cn(CCN2CCCCC2)c2ccccc12)C(=O)c1ccccc1`, the Activity in assay [5] came out at 25.1%; in assay [6], 70.8%. Moreover, the IC50 in assay [1] is 5.48 µM; in assay [4], above 10 µM. The results for the Ki in assay [1] (read-out: Ki) and in assay [4] were 1.39 µM and above 10 µM, respectively.

As a reminder, the IC50 is the point on the concentration scale where inhibition reaches its midpoint.

The values are drawn from ChEMBL document CHEMBL1833961, “Homology modeling in tandem with 3D-QSAR analyses: a computational approach to depict the agonist binding site of the human CB2 receptor” (Eur J Med Chem, 2011).
